Reference: ChEMBL document CHEMBL4017535 (J Med Chem, 2017)
pEC50, pIC50, pKd, pKi: −log10 of the molar value.

Experiments:
[1] = target: Bromodomain-containing protein 7 (Homo sapiens, UniProt Q9NPI1); assay: Binding affinity to human BRD7 (L125 to R254 residues) expressed in mammalian expression system by BROMOscan assay
[2] = Half life in po dosed dog; format: ADME, organism-based, Canis lupus familiaris; details: in vivo
Liver [3] = assay: Unbound intrinsic clearance in rat liver microsomes at 10 uM preincubated for 5 mins followed by NADPH addition measured after 60 mins by HPLC-UV-MS analysis; format: ADME, microsome; details: 1 h
[4] = Intrinsic clearance in monkey hepatocytes; format: ADME, cell-based, Macaca mulatta, Hepatocyte; details: rhesus monkey, read-out: CLH (converted)
[5] = Plasma clearance in mouse at 3 mg/kg, iv; format: ADME, organism-based
[6] = target: Bromodomain adjacent to zinc finger domain protein 2B (Homo sapiens, UniProt Q9UIF8); assay: Binding affinity to human BAZ2B (S2054 to S2168 residues) expressed in bacterial expression system by BROMOscan assay
[7] = Intrinsic clearance in human liver microsomes at 10 uM preincubated for 5 mins followed by NADPH addition measured after 60 mins by HPLC-UV-MS analysis; format: ADME, microsome; details: read-out: CLH
[8] = Fraction unbound in mouse plasma at 1 uM after 4 hrs by LC-MS/MS method; format: ADME, cell-free
[9] = Plasma clearance in iv dosed dog; format: ADME, organism-based, Canis lupus familiaris
[10] = target: T1, Bromodomain-containing protein 4 (Homo sapiens, UniProt O60885); assay: Binding affinity to human N-terminal His6-tagged BRD4 BD1-BD2 (K57 to K550 residues) after 1 hr using alexa-647 conjugated probe by TR-FRET assay
[11] = Fraction unbound in rat plasma at 1 uM after 4 hrs by LC-MS/MS method; format: ADME, cell-free
[12] = target: SWI/SNF-related matrix-associated actin-dependent regulator of chromatin subfamily A member 4 (Homo sapiens, UniProt P51532); assay: Binding affinity to human SMARCA4 (A1448 to S1575 residues) expressed in bacterial expression system by BROMOscan assay
[13] = target: T1, Bromodomain-containing protein 4; assay: Binding affinity to N-terminal His6-tagged human BRD4 BD1 to BD2 (K57 to K550 residues) by isothermal titration calorimetry
[14] = target: T1, Bromodomain-containing protein 4; assay: Inhibition of BRD4 in human H1299 cells assessed as decrease in HPV LCR-E2-EP400-mediated transcriptional repression after 24 hrs by Bright-Glo luciferase reporter gene assay; format: cell-based
[15] = Oral bioavailability in mouse at 10 mg/kg; format: ADME, organism-based; details: in vivo
Summary of the method: (§1)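 Mouse PK: 3 mg/kg IV and 10 mg/kg PO. Clearance is expressed unbound, Cl_p,u in L/hr/kg. AUC is unbound, in µM*hr. FaFg is computed as F/(1-Clp/Qh), with mouse liver blood flow Qh 5.2 L/hr/kg. Unbound plasma fraction was measured separately.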

[16] = Half life in human at 1 mg, po; format: ADME; details: in vivo
Summary of the method: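 Clinical PK in subjects with cancer after a single 1 mg oral dose, n = 3. Apparent clearance was reported as PO CLp/F in L/hr.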

Mus musculus [17] = assay: Oral absorption in mouse at 10 mg/kg; format: ADME, organism-based; details: in vivo
Summary of the method: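 Oral absorption is expressed as FaFg, calculated as F/(1-Clp/Qh). Liver blood flow (Qh) was 5.2 L/hr/kg for mouse and 3.8 L/hr/kg for rat. Mouse dosing was 3 mg/kg IV and 10 mg/kg PO; rat dosing was 1 mg/kg IV and PO.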

[18] = Plasma clearance in iv dosed human; format: ADME, organism-based
Mus musculus [19] = assay: Unbound AUC in mouse at 10 mg/kg, po; format: ADME, organism-based; details: in vivo; summary of the method: as §1
MX1 = assay: Antiproliferative activity against human MX1 cells after 72 hrs by Cell Titer Glo assay; format: functional, cell-based; details: MX1, 72 h
[20] = Intrinsic clearance in rat hepatocytes; format: ADME, cell-based, Hepatocyte; details: read-out: CLH (converted)
Translocator protein = Translocator protein (Homo sapiens, UniProt P30536); assay: Antagonist activity at peripheral benzodiazepine receptor (unknown origin)
Protein polybromo-1 [21] = target: T2, Protein polybromo-1 (Homo sapiens, UniProt Q86U86); assay: Binding affinity to human PBRM1 bromodomain-2 (S178 to E291 residues) expressed in bacterial expression system by BROMOscan assay
[22] = Plasma clearance in rat at 1 mg/kg, iv; format: ADME, organism-based
[23] = Oral bioavailability in dog; format: ADME, organism-based, Canis lupus familiaris; details: in vivo
[24] = Intrinsic clearance in human hepatocytes; format: ADME, cell-based, Hepatocyte; details: read-out: CLH (converted)
Mus musculus [25] = assay: Toxicity in NOD.SCID mouse assessed as maximum mean body weight loss at 1 mg/kg, po qd for 25 days (reference value: 9%); format: organism-based; details: in vivo, 600 h
Protein polybromo-1 [26] = target: T2, Protein polybromo-1; assay: Binding affinity to human PBRM1 bromodamian-5 (S645 to D766 residues) expressed in bacterial expression system by BROMOscan assay
[27] = target: Transcription initiation factor TFIID subunit 1-like (Homo sapiens, UniProt Q8IZX4); assay: Binding affinity to human TAF1L (2) (Q1523 to D1654 residues) expressed in bacterial expression system by BROMOscan assay
[28] = target: Bromodomain-containing protein 8 (Homo sapiens, UniProt Q9H0E9); assay: Binding affinity to human BRD8 (1) (S700 to F854 residues) expressed in mammalian expression system by BROMOscan assay
[29] = Plasma clearance in iv dosed monkey; format: ADME, organism-based, Macaca mulatta; details: rhesus monkey
Mus musculus [30] = assay: Plasma unbound clearance in mouse at 3 mg/kg, iv; format: ADME, organism-based; details: in vivo; summary of the method: as §1
Liver [31] = assay: Unbound intrinsic clearance in human liver microsomes at 10 uM preincubated for 5 mins followed by NADPH addition measured after 60 mins by HPLC-UV-MS analysis; format: ADME, microsome; details: 1 h
[32] = target: Histone acetyltransferase KAT2B (Homo sapiens, UniProt Q92831); assay: Binding affinity to human PCAF (G715 to D831 residues) expressed in mammalian expression system by BROMOscan assay
[33] = Oral bioavailability in monkey; format: ADME, organism-based, Macaca mulatta; details: rhesus monkey, in vivo
[34] = target: Histone acetyltransferase KAT2A (Homo sapiens, UniProt Q92830); assay: Binding affinity to human GCN5L2 (E726 to K837 residues) expressed in bacterial expression system by BROMOscan assay
[35] = target: Chromatin remodeling regulator CECR2 (Homo sapiens, UniProt Q9BXF3); assay: Binding affinity to human CECR2 (P423 to D543 residues) expressed in bacterial expression system by BROMOscan assay
[36] = Intrinsic clearance in rat liver microsomes at 10 uM preincubated for 5 mins followed by NADPH addition measured after 60 mins by HPLC-UV-MS analysis; format: ADME, microsome; details: read-out: CLH (converted)
[37] = target: E3 ubiquitin-protein ligase TRIM33 (Homo sapiens, UniProt Q9UPN9); assay: Binding affinity to human TRIM33 (PHD, Bromo) (D882 to A1087 residues) expressed in bacterial expression system by BROMOscan assay
Mus musculus [38] = assay: Inhibition of LPS-induced IL-6 release in po dosed CD-1 mouse serum administered for 1 hr followed by LPS challenge measured after 2 hrs by immunoassay; format: functional, organism-based
Summary of the method: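 Compound given orally to mice, followed by an LPS challenge. Plasma IL-6 and plasma compound concentration were both measured 2 hours after LPS. Inhibition was related to dose and to plasma concentration at the time of cytokine measurement. Values are mean ± SE, n=5 per group.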

T2 sequence (Q86U86 whole entry, the tested form may be a part): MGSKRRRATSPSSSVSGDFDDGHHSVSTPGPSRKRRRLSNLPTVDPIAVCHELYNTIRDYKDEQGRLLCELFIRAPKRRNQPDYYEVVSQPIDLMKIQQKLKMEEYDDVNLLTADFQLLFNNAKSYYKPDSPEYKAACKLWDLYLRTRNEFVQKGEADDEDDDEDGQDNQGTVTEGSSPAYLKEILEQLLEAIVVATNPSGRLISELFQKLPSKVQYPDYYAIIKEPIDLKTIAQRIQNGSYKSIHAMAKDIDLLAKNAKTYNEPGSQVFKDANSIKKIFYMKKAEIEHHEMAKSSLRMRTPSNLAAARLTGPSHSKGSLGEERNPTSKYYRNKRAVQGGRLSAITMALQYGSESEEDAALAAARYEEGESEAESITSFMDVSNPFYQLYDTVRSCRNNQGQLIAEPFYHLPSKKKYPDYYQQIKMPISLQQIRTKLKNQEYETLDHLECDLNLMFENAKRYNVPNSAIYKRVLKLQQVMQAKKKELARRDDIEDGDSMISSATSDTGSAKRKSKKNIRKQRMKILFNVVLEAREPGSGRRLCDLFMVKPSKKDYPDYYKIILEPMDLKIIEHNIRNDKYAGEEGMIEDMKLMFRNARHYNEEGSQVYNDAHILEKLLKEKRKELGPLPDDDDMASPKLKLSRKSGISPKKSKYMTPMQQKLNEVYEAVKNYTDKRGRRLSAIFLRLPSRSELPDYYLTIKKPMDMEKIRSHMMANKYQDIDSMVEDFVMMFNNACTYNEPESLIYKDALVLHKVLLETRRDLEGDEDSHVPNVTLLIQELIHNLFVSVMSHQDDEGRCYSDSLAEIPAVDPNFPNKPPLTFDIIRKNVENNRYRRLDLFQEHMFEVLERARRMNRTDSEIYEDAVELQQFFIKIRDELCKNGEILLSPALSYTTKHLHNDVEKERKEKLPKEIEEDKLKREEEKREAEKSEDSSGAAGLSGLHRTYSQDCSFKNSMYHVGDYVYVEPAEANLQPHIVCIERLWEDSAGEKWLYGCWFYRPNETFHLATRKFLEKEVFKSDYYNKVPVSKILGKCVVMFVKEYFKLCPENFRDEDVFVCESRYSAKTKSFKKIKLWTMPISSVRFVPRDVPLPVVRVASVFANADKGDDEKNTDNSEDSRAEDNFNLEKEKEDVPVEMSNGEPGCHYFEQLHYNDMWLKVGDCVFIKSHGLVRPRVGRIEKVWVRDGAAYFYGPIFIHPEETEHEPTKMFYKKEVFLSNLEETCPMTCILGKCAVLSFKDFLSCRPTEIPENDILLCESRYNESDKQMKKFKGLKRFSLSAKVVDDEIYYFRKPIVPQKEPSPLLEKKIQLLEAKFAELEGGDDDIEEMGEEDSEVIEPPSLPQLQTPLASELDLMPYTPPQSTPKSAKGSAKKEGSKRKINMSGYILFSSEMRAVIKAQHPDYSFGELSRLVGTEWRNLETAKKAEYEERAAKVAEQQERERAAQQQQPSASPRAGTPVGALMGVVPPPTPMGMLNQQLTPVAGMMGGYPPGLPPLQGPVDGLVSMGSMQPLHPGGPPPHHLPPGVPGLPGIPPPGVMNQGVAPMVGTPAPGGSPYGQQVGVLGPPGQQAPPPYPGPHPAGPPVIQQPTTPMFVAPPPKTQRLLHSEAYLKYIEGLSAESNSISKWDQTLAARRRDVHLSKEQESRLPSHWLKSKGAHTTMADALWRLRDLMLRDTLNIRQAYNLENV
Chain of Histone acetyltransferase KAT2A (Q92830 whole entry, the tested form may be a part): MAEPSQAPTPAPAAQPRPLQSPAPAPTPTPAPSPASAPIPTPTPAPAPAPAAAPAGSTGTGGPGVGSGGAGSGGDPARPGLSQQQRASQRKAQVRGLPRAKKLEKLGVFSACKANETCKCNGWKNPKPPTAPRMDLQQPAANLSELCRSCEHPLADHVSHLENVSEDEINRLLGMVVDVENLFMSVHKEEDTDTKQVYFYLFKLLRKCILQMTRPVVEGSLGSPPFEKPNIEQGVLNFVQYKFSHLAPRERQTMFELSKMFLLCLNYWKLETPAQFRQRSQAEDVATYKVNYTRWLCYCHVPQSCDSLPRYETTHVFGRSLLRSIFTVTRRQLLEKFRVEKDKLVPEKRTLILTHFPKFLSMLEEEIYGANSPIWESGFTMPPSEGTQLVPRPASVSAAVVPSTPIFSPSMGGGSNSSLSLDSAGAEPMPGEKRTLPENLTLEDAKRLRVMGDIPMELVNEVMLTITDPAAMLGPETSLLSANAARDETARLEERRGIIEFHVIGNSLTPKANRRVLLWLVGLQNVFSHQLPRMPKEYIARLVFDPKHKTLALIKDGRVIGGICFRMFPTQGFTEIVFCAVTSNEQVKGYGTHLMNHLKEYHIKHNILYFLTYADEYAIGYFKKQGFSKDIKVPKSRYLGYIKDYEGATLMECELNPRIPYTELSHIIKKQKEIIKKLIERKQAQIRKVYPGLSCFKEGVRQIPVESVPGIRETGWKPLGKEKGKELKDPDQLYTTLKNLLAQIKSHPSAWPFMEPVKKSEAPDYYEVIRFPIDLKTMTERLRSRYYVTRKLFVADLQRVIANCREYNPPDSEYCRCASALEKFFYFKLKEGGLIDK
Chain of Histone acetyltransferase KAT2B (Q92831 whole entry, the tested form may be a part): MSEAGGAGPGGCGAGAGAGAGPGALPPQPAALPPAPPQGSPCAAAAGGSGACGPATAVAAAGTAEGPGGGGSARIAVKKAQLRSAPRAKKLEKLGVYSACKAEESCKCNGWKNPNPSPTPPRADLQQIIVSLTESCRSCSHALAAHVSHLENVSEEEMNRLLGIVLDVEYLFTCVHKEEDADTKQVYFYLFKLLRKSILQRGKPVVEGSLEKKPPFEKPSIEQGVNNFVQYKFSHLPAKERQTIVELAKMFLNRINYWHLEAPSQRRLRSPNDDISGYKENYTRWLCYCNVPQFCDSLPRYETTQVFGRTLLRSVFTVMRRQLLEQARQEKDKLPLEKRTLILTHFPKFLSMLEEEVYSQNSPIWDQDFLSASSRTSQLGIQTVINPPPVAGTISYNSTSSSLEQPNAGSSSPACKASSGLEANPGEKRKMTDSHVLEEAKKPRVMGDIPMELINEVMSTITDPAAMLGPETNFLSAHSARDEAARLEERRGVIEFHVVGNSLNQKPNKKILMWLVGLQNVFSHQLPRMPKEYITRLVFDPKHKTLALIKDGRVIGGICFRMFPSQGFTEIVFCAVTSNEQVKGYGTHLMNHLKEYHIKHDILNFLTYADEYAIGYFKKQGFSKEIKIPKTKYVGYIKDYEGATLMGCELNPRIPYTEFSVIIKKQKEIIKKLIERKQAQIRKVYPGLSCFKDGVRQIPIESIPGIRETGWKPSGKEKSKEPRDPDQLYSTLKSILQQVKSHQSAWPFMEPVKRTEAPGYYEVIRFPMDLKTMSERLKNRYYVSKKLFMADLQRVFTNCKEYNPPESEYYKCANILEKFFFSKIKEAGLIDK
Chain of SWI/SNF-related matrix-associated actin-dependent regulator of chromatin subfamily A member 4 (P51532 whole entry, the tested form may be a part): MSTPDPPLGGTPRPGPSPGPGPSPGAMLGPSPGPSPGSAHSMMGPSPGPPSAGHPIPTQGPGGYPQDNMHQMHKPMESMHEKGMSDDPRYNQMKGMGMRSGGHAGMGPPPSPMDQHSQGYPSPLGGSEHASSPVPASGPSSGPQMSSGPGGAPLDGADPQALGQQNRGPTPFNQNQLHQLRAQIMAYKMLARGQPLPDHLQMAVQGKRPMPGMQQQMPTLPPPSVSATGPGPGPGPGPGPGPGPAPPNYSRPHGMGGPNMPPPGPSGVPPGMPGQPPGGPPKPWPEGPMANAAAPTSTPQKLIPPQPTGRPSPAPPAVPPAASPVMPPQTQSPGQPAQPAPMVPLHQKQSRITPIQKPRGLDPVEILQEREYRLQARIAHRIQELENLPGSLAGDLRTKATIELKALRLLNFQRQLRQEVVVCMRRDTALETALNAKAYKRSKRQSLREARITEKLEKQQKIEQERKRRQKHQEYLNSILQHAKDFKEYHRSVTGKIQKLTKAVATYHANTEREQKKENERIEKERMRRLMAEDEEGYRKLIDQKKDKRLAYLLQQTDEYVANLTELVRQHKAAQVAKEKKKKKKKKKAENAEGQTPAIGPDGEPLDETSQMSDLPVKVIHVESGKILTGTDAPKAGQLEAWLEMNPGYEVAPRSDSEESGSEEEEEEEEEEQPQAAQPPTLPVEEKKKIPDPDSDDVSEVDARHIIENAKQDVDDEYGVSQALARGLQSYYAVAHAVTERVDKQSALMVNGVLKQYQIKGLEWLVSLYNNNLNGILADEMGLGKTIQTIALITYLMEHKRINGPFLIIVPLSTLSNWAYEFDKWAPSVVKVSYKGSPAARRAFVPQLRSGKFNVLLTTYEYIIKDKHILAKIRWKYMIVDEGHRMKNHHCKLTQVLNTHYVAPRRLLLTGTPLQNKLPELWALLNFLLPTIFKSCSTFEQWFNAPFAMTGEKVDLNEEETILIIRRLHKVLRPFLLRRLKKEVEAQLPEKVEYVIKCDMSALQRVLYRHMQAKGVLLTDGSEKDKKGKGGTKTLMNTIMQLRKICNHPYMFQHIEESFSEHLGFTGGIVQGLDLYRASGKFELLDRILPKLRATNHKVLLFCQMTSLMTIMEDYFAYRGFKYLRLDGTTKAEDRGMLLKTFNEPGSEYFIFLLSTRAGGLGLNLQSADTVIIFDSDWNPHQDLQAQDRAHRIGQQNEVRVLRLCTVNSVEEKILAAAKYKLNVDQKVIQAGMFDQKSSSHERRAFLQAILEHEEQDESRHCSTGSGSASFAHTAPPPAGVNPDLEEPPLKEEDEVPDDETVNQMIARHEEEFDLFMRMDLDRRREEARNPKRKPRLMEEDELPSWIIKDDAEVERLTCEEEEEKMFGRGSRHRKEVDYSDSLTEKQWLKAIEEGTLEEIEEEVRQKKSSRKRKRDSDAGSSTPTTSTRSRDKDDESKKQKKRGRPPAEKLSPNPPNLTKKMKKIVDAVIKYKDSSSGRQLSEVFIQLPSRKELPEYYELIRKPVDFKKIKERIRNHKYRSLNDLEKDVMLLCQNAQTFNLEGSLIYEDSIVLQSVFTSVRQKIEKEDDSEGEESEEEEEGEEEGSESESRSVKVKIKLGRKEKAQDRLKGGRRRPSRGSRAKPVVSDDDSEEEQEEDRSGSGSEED

pKd [1]: < 6.00 | half-life [2]: 5.8 h | CL free (Liver [3]): < 81.7 mL/min/kg | CLint scaled [4]: 51.7 mL/min/kg | clearance [5]: 8.33 mL/min/kg | pKd [6]: < 6.00 | CLint scaled at 10 µM [7]: < 25 mL/min/kg | fraction unbound at 4 h, 1 µM [8]: 0.02 | clearance [9]: 3.17 mL/min/kg | pKi [10]: 8.82 | fraction unbound at 4 h, 1 µM [11]: 0.023 | pKd [12]: < 6.00 | pKd [13]: > 8.00 | pEC50 [14]: 7.70 | bioavailability [15]: 68 to 83% | half-life [16]: 25.1 h | FaFg (Mus musculus [17]): 0.9 | clearance [18]: 2.33 mL/min/kg | fAUC (Mus musculus [19]): 0.63 µM·h | CLint scaled [20]: 66.7 mL/min/kg | pIC50 (Translocator protein): 6.10 | pKd (Protein polybromo-1 [21]): < 6.00 | clearance [22]: 10 mL/min/kg | bioavailability [23]: 41% | CLint scaled [24]: 14.5 mL/min/kg | pKd (Protein polybromo-1 [26]): < 6.00 | pKd [27]: < 6.00 | pKd [28]: < 6.00 | clearance [29]: 5.5 mL/min/kg | clearance (Mus musculus [30]): 317 mL/min/kg | CL free (Liver [31]): < 48.3 mL/min/kg | pKd [32]: < 6.00 | bioavailability [33]: 33% | pKd [34]: < 6.00 | pKd [35]: < 6.00 | CLint scaled at 10 µM [36]: 66.7 mL/min/kg | pKd [37]: < 6.00
Structure (SMILES): CCS(=O)(=O)Nc1ccc(Oc2ccc(F)cc2F)c(-c2cn(C)c(=O)c3[nH]ccc23)c1 [MIVEBRESIB]
pEC50 (MX1): 7.89 | Activity (Mus musculus [25]): 6% | inhibition (Mus musculus [38]): Dose-dependent effect
